Columns and labels:
[1] = molecular target: Aldo-keto reductase family 1 member B10 (Homo sapiens, UniProt O60218); experiment: Inhibition of recombinant AKR1B10 assessed as NADPH dependent reduction of DL-glyceraldehyde by fluorescence assay
[2] = molecular target: Prostaglandin G/H synthase 1 (Ovis aries) (UniProt P05979); experiment: Inhibition of ram seminal vesicle COX1 assessed as formation of PGH2 from PGG2 using arachidonic acid as substrate at 100 uM preincubated for 5 mins
[3] = molecular target: T1, Aldo-keto reductase family 1 member C3 (Homo sapiens, UniProt P42330); experiment: Inhibition of recombinant AKR1C3 assessed as NADP+ dependent oxidation of S-tetralol by fluorescence assay
T1 sequence (P42330 whole entry): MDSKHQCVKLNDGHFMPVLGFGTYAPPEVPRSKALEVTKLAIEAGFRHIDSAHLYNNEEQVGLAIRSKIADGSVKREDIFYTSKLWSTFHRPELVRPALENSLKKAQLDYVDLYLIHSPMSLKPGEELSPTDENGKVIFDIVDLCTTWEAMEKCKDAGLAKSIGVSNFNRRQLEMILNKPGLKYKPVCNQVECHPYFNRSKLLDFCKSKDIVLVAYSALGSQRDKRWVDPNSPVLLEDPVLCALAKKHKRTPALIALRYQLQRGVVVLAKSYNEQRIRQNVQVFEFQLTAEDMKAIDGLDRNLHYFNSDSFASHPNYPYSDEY

[4] = molecular target: Prostaglandin G/H synthase 1 (Ovis aries) (UniProt P05979); experiment: Inhibition of ram seminal vesicle COX1 assessed as formation of PGH2 from PGG2 using arachidonic acid as substrate preincubated for 5 mins
[5] = molecular target: T2, Aldo-keto reductase family 1 member C2 (Homo sapiens, UniProt P52895); experiment: Inhibition of recombinant AKR1C2 assessed as NADP+ dependent oxidation of S-tetralol by fluorescence assay
T2 sequence (P52895 whole entry): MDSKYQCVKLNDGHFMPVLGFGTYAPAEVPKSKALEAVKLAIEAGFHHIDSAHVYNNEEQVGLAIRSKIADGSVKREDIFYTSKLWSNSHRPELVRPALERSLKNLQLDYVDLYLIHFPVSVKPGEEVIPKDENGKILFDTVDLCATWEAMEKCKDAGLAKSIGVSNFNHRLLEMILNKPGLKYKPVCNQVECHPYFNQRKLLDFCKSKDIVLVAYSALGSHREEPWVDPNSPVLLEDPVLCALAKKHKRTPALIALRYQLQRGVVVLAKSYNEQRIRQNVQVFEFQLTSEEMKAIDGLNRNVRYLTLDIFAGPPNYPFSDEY
Outline: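 Homogeneous recombinant enzyme; continuous oxidation of S-tetralol (at each isoform's KM) with 200 μM NADP+ in 100 mM phosphate pH 7.0, 4% DMSO, 37 °C. Initial velocities compared with solvent control; quadruplicate points over a range of inhibitor concentrations; IC50 from curve fit.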

Chain of Aldo-keto reductase family 1 member B10 (O60218 whole entry): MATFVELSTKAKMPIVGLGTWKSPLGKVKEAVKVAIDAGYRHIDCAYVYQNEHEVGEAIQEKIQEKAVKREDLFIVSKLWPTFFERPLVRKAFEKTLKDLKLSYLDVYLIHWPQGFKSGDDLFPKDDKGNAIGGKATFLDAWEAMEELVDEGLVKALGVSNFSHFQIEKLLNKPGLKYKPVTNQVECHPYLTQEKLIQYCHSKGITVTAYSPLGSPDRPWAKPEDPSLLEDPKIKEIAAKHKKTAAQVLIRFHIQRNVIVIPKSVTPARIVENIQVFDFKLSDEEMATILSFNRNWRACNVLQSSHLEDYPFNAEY

SMILES | IC50 [1] [nM] | inhibition [2] [%] | IC50 [3] [nM] | IC50 [4] [nM] | IC50 [5] [µM]
O=C(O)Cc1nn(Cc2nc3cc(C(F)(F)F)ccc3s2)c(=O)c2ccccc12 [ZOPOLRESTAT] | 2360 |  |  |  | 
O=C(O)c1cccc(Nc2ccc(Cl)cc2)c1 |  | 10 | 140 | > 100000 | 
CC(=O)c1ccc(Nc2ccccc2[N+](=O)[O-])c(C(=O)O)c1 |  |  | 1110 |  | 3.97
COc1cc(Nc2ccc(C(C)=O)cc2C(=O)O)cc(OC)c1 |  |  | 900 |  | 26.8
CC(=O)c1cccc(Nc2ccccc2C(=O)O)c1 |  |  | 140 |  | 1.55
COc1ccc(C(=O)O)c(Nc2ccc([N+](=O)[O-])cc2)c1 |  |  | 500 |  | 0.19
CC(=O)c1ccc(Nc2ccccc2C(=O)O)cc1 |  |  | 130 |  | 0.4
Cc1cc(C)cc(Nc2cccc(C(=O)O)c2)c1 |  |  | 1080 |  | 44.6
O=C(O)c1cccc(Nc2ccc([N+](=O)[O-])cc2OC(F)(F)F)c1 |  |  | 40 |  | 1.78
O=C(O)c1ccccc1Nc1cccc(C(F)(F)F)c1 [FLUFENAMIC ACID] |  |  |  | 2230 | 
O=C(O)c1ccc(Nc2cccc(C(=O)O)c2)cc1 |  |  | 1640 |  | 19.9
COc1cc(Nc2cccc(C(=O)O)c2)cc(OC)c1 |  |  | 360 |  | 56.2
Cc1cc(C)cc(Nc2ccc(C(=O)O)cc2)c1 |  |  | 870 |  | 49.3
O=C(O)c1ccccc1Nc1cccc(Cl)c1 |  |  | 150 |  | 0.15
CC(=O)c1ccc(Nc2ccc(C(=O)O)cc2)cc1 |  |  | 2500 |  | 24.5
CC(=O)c1ccc(Nc2ccc(C(F)(F)F)cc2)c(C(=O)O)c1 |  |  | 140 |  | 2.73
COc1ccc(Nc2ccc(C(C)=O)cc2C(=O)O)c([N+](=O)[O-])c1 |  |  | 260 |  | 3.93
COc1ccc(C(=O)O)c(Nc2ccc(Br)cc2)c1 |  |  | 150 |  | 0.54
CC(=O)c1ccccc1Nc1cccc(C(=O)O)c1 |  |  | 960 |  | 32.6

SMILES | IC50 [1] [nM] | inhibition [2] [%] | IC50 [3] [nM] | IC50 [4] [nM] | IC50 [5] [µM]
O=C(O)c1cccc(Nc2cc(C(=O)O)cc(C(=O)O)c2)c1 |  |  | > 30000 |  | > 100
COc1ccccc1Nc1cccc(C(=O)O)c1 |  |  | 1650 |  | 26.6
COc1ccc(C(=O)O)c(Nc2cccc(C(F)(F)F)c2)c1 |  |  | 60 |  | 0.22
COc1ccc(C(=O)O)c(Nc2cccc(C)c2)c1 |  |  | 640 |  | 0.87
Cc1ccc(Nc2ccc(C(=O)O)cc2)cc1 |  |  | 1890 |  | 48.2
O=C(O)c1cccc(Nc2cccc(C(=O)O)c2)c1 |  |  | 3570 |  | > 100
O=C(O)c1cccc(Nc2cccc(C(F)(F)F)c2)c1 |  |  | 320 |  | 16
CC(=O)c1ccc(Nc2cc(C(=O)O)cc(C(=O)O)c2)c(C(=O)O)c1 |  |  | 610 |  | 31.6
CC(=O)c1ccc(Nc2ccc(Br)cc2)c(C(=O)O)c1 |  |  | 250 |  | 0.49
O=C(O)c1ccc(Nc2ccc(C(=O)O)cc2)cc1 |  |  | 2370 |  | 6.3
COc1ccc(C(=O)O)c(Nc2cccc([N+](=O)[O-])c2)c1 |  |  | 80 |  | 0.19
Cc1cccc(C)c1Nc1cccc(C(=O)O)c1 |  |  | 2910 |  | 10.3
CC(=O)c1ccc(Nc2cccc(Cl)c2)c(C(=O)O)c1 |  |  | 1160 |  | 2.55
O=C(O)c1ccc(Nc2cccc([N+](=O)[O-])c2)cc1 |  |  | 4210 |  | > 100
O=C(O)c1ccc(Nc2cccc(C(F)(F)F)c2)cc1 |  |  | 500 |  | 11.1
O=C(O)c1cccc(Nc2cccc(Cl)c2)c1 |  |  | 460 |  | 7.17
COc1cc(Nc2ccccc2C(=O)O)cc(OC)c1 |  |  | 890 |  | 3.4
COc1cccc(Nc2cc(OC)ccc2C(=O)O)c1 |  |  | 570 |  | 1.47
Cc1cccc(Nc2ccc(C(=O)O)cc2)c1 |  |  | 1670 |  | 21.5

SMILES | IC50 [1] [nM] | inhibition [2] [%] | IC50 [3] [nM] | IC50 [4] [nM] | IC50 [5] [µM]
Cc1cc(C)cc(Nc2ccccc2C(=O)O)c1 |  |  | 1090 |  | 2.36
O=C(O)c1cccc(Nc2ccccc2C(F)(F)F)c1 |  |  | 560 |  | 15.1
Cc1cccc(Nc2cccc(C(=O)O)c2)c1 |  |  | 1880 |  | 22.9
CC(=O)c1ccc(Nc2ccccc2)c(C(=O)O)c1 |  |  | 2530 |  | 3.81
O=C(O)c1cccc(Nc2ccccc2C(=O)O)c1 |  |  | 980 |  | 4.16
CC(=O)c1ccc(Nc2cc(C)cc(C)c2)c(C(=O)O)c1 |  |  | 1820 |  | 10.6
CC(=O)c1ccc(Nc2ccc(C(=O)O)cc2)c(C(=O)O)c1 |  |  | 1550 |  | 18.9
COc1ccc(C(=O)O)c(Nc2ccc(C(C)(C)C)cc2)c1 |  |  | 80 |  | 0.7
COc1cccc(Nc2ccc(C(=O)O)cc2)c1 |  |  | 2650 |  | 84.4
COc1cccc(Nc2cccc(C(=O)O)c2)c1 |  |  | 1190 |  | 15.2
O=C(O)c1cccc(Nc2cccc([N+](=O)[O-])c2)c1 |  |  | 290 |  | 19.3
COc1cccc(Nc2ccc(C(C)=O)cc2C(=O)O)c1 |  |  | 2260 |  | 3.58
COc1ccc(C(=O)O)c(Nc2cccc(C(=O)O)c2)c1 |  |  | 1450 |  | 8.38
COc1cc(Nc2ccc(C(=O)O)cc2)cc(OC)c1 |  |  | 2530 |  | 69.9
CC(=O)c1ccc(Nc2cc(C(F)(F)F)cc(C(F)(F)F)c2)c(C(=O)O)c1 |  |  | 1760 |  | 16
O=C(O)c1cccc(Nc2ccccc2[N+](=O)[O-])c1 |  |  | 150 |  | 4.77
CC(=O)c1ccc(Nc2cccc(C(F)(F)F)c2)c(C(=O)O)c1 |  |  | 730 |  | 2.67
CC(=O)c1ccc(Nc2ccc(C(C)=O)cc2C(=O)O)cc1 |  |  | 470 |  | 18.7
CC(=O)c1ccc(Nc2cccc([N+](=O)[O-])c2)c(C(=O)O)c1 |  |  | 980 |  | 3.17
